Experimental data from ChEMBL document CHEMBL3526151, “Reversible disulfide formation of the glutamate carboxypeptidase II inhibitor E2072 results in prolonged systemic exposures in vivo” (Drug Metab Dispos, 2012).

How the values were obtained:
[1] = Apparent volume of distribution in Sprague-Dawley rat at 30 mg/kg, po administered via gavage measured under fasted conditions by LC-MS/MS analysis; assay type: ADME, organism-based; parameters: dose 30 mg/kg, route oral; conditions: in vivo
In short: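 Fasted male Sprague-Dawley rats (280–330 g) received 0.1, 1, 10 or 30 mg/kg by oral gavage in 50 mM HEPES buffered saline, pH 7.4. Blood drawn at 0.25–24 h into heparin/NEM tubes; plasma analyzed by LC-MS/MS. Cmax taken as observed. AUC by linear trapezoidal rule with extrapolation by λz. Cl/F and Vd/F reported. Mean ± S.D., n = 4–9.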

[2] = Volume of distribution in Sprague-Dawley rat at 30 mg/kg, iv administered as bolus injection measured under fasted conditions by LC-MS/MS analysis; assay type: ADME, organism-based; parameters: dose 30 mg/kg, route intravenous; conditions: in vivo
In short: (§1)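 Jugular-cannulated male Sprague-Dawley rats, 280–330 g, fasted overnight to 4 h post-dose. Single dose in 50 mM HEPES-buffered saline pH 7.4, by oral gavage or as tail-vein i.v. bolus. Blood into heparin/NEM tubes at 0–24 h. Plasma measured by LC-MS/MS; noncompartmental analysis; Tmax observed; Vd = dose/(AUCinf·λz).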

[3] = Tmax in Sprague-Dawley rat at 30 mg/kg, po administered via gavage measured under fasted conditions by LC-MS/MS analysis; assay type: ADME, organism-based; parameters: dose 30 mg/kg, route oral; conditions: in vivo; in short: as §1
[4] = Tmax in Sprague-Dawley rat at 10 mg/kg, iv by LC-MS/MS analysis; assay type: ADME, organism-based; parameters: dose 10 mg/kg, route intravenous; conditions: in vivo
[5] = AUC(0 to infinity) in Sprague-Dawley rat at 30 mg/kg, iv administered as bolus injection measured under fasted conditions by LC-MS/MS analysis; assay type: ADME, organism-based; parameters: time infinity, dose 30 mg/kg, route intravenous; conditions: plasma
In short: (§2)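 Male Sprague-Dawley rats (280–330 g), jugular vein cannulated, fasted overnight until 4 h post-dose. Single tail-vein bolus of 0.1, 1, 10 or 30 mg/kg in 50 mM HEPES buffered saline, pH 7.4. Blood drawn 0–24 h into heparin tubes containing NEM. Plasma quantified by LC-MS/MS after NEM derivatization. Noncompartmental analysis: AUClast by linear trapezoidal rule, Cl = dose/AUC0-∞. Mean ± S.D., n = 4–9.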

[6] = Tmax in Sprague-Dawley rat at 0.1 mg/kg, po administered via gavage measured under fasted conditions by LC-MS/MS analysis; assay type: ADME, organism-based; parameters: dose 0.1 mg/kg, route oral; conditions: in vivo; in short: as §1
[7] = Elimination half life in cynomolgus monkey at 5 mg/kg, iv administered as bolus injection by LC-MS/MS analysis; assay type: ADME, organism-based, Macaca fascicularis; parameters: dose 5 mg/kg, route intravenous; conditions: in vivo, read-out: beta t1/2 (converted)
In short: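 Cynomolgus monkeys (n = 3) received a nominal 5 mg/kg dose in 50 mM HEPES, TCEP-treated to prevent disulfide formation. Dosing was either an IV bolus via cephalic or saphenous vein or oral. Arterial cannula blood was collected into NEM-containing heparinized tubes for up to 9 days and analyzed by LC-MS/MS. Noncompartmental analysis gave t1/2 = 0.693/λz and F% = dose-normalized mean AUCinf p.o./i.v. ×100.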

[8] = Cmax in Sprague-Dawley rat kidney at 10 mg/kg/day, po administered for 5 days measured per gm of tissue by LC-MS/MS analysis; assay type: ADME, organism-based; parameters: dose 10 mg/kg/day, route oral
In short: (§3)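 Male Sprague-Dawley rats were dosed orally with 10 mg/kg/day, either once or daily for 5 days; n = 4 per group. Blood was taken by cardiac puncture and liver, kidney, brain and sciatic nerve were collected at 0–8 h post-dose. Tissues were homogenized in PBS containing NEM at equal volume per gram. NEM-derivatized analyte was extracted with methanol and quantified by LC-MS/MS (1–5000 ng/ml). Cmax is the observed value.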

Cynomolgus monkey [9] = assay: AUC(0 to infinity) in cynomolgus monkey at 5 mg/kg, po by LC-MS/MS analysis; assay type: ADME, organism-based, Macaca fascicularis, Plasma; parameters: dose 5 mg/kg, route oral, time infinity; conditions: in vivo
In short: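 Cynomolgus monkeys (n = 3) dosed orally at a nominal 5 mg/kg in TCEP-treated 50 mM HEPES solution. Blood taken via iliac or femoral arterial cannula up to 9 days into heparin/NEM tubes. Plasma analyzed by LC-MS/MS. Cl/F and Vd/F derived noncompartmentally.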

[10] = Half life in Sprague-Dawley rat at 30 mg/kg, iv administered as bolus injection measured under fasted conditions by LC-MS/MS analysis; assay type: ADME, organism-based; parameters: dose 30 mg/kg, route intravenous; conditions: in vivo
[11] = Apparent oral clearance in Sprague-Dawley rat at 10 mg/kg, po administered via gavage measured under fed conditions by LC-MS/MS analysis; assay type: ADME, organism-based; parameters: dose 10 mg/kg, route oral; conditions: in vivo
In short: (§4)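 Nonfasted male Sprague-Dawley rats given a single 10 mg/kg oral dose in 50 mM HEPES buffered saline, pH 7.4. Plasma collected 0.25–24 h into heparin/NEM tubes and assayed by LC-MS/MS. Noncompartmental parameters derived, including Cl/F and Vd/F. Mean ± S.D., n = 6–9.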

[12] = Oral bioavailability in Sprague-Dawley rat at 1 mg/kg administered via gavage measured under fasted conditions by LC-MS/MS analysis; assay type: ADME, organism-based; conditions: in vivo
[13] = Tmax in Sprague-Dawley rat at 1 mg/kg, po administered via gavage measured under fasted conditions by LC-MS/MS analysis; assay type: ADME, organism-based; parameters: dose 1 mg/kg, route oral; conditions: in vivo; in short: as §1
[14] = AUC(0 to last) in Sprague-Dawley rat at 1 mg/kg, iv administered as bolus injection measured under fasted conditions by LC-MS/MS analysis; assay type: ADME, organism-based; parameters: time 0 - last, dose 1 mg/kg, route intravenous; conditions: plasma; in short: as §2
Rattus norvegicus = organism: Rattus norvegicus; assay: Drug recovery in Sprague-Dawley rat plasma stability experiment; conditions: in vitro
[15] = Half life in Sprague-Dawley rat at 0.1 mg/kg, iv administered as bolus injection measured under fasted conditions by LC-MS/MS analysis; assay type: ADME, organism-based; parameters: dose 0.1 mg/kg, route intravenous; conditions: in vivo
Cynomolgus monkey [16] = assay: AUC(0 to infinity) in cynomolgus monkey at 5 mg/kg, iv administered as bolus injection by LC-MS/MS analysis; assay type: ADME, organism-based, Macaca fascicularis, Plasma; parameters: time infinity, dose 5 mg/kg, route intravenous; conditions: in vivo
In short: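 Cynomolgus monkeys (n = 3) given a 5 mg/kg intravenous bolus via cephalic or saphenous vein. Dosing solution in 50 mM HEPES, TCEP-treated. Arterial cannula blood collected up to 9 days into heparin/NEM tubes. Plasma assayed by LC-MS/MS. Noncompartmental analysis.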

[17] = Phase 1 metabolic stability in dog liver microsomes assessed as compound remaining at 10 uM measured for 1 hr by LC-MS/MS analysis in absence of cofactors; assay type: ADME, Canis lupus familiaris; conditions: read-out: Stability
In short: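 Cofactor-free controls were run for each microsomal incubation: 0.5 mg/ml liver microsomes with 10 µM compound, omitting cofactors, so that cofactor-independent degradation could be measured. Samples were taken up to 1 h, quenched with acetonitrile containing internal standard, and the percent remaining was determined by LC-MS/MS.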

[18] = AUC(0 to last) in Sprague-Dawley rat at 10 mg/kg, po administered via gavage measured under fed conditions by LC-MS/MS analysis; assay type: ADME, organism-based; parameters: time 0 - last, dose 10 mg/kg, route oral; conditions: plasma; in short: as §4
[19] = Protein binding in cynomolgus monkey serum at 10 uM after 1 hr by LC-MS/MS analysis; assay type: ADME, Macaca fascicularis; conditions: read-out: PB (converted)
In short: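 Serum from the named species spiked to 10 μM and held 1 h at 37°C, then ultrafiltered through a 5000 Da cutoff device (45 min, 37°C, 1800g). Filtrate and unfiltered serum extracted and measured by LC-MS/MS; % bound = 100 − (Cu/Cs × 100).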

[20] = Cmax in Sprague-Dawley rat sciatic nerve at 10 mg/kg, po administered as single dose measured per gm of tissue by LC-MS/MS analysis; assay type: ADME, organism-based; parameters: dose 10 mg/kg, route oral; in short: as §3
[21] = Volume of distribution in Sprague-Dawley rat at 10 mg/kg, iv by LC-MS/MS analysis; assay type: ADME, organism-based; parameters: dose 10 mg/kg, route intravenous; conditions: in vivo
[22] = AUC(0 to infinity) in Sprague-Dawley rat at 10 mg/kg, po administered via gavage measured under fed conditions by LC-MS/MS analysis; assay type: ADME, organism-based; parameters: time infinity, dose 10 mg/kg, route oral; conditions: plasma; in short: as §4

A Vd/F [1] of 2.39 L/kg, a Vd [2] of 1.08 L/kg and a Tmax [3] of 1.43 h were found for `O=C(O)c1cccc(-c2cccc(CCS)c2C(=O)O)c1` in this work. The Tmax [4] was 6.6 min, the AUC(0-inf) [5] was 204000 ng·h/mL and the Tmax [6] was 0.83 h. It also gave a half-life [7] of 23 h, a Cmax [8] of 388 ng/g and an AUC (Cynomolgus monkey [9]) of 24935.6 ng·h/mL. The half-life [10] was 4.07 h, the CL/F [11] was 5 mL/min/kg and the bioavailability [12] was 23.7%. For the same molecule, the Tmax [13] was 0.58 h, the AUC(0-t) [14] was 12700 ng·h/mL and the Drug recovery (Rattus norvegicus) was 60%. For the same molecule, the half-life [15] was 2.3 h, the AUC (Cynomolgus monkey [16]) was 63622.1 ng·h/mL and the remaining at 1 h, 10 µM [17] was greater than 90%. It also gave an AUC(0-t) [18] of 32200 ng·h/mL, a fraction unbound at 1 h, 10 µM [19] of 0.101 and a Cmax [20] of 203 ng/g. It also gave a Vd [21] of 19 L/kg and an AUC(0-inf) [22] of 37100 ng·h/mL.
